Measurements published in ChEMBL document CHEMBL4387724, “2-Pyridineformamide N(4)-ring incorporated thiosemicarbazones inhibit MCF-7 cells by inhibiting JNK pathway” (Bioorg Med Chem Lett, 2019).

Key:
MCF7 [1] = assay: Cytotoxicity against human MCF7 cells assessed as reduction in cell growth incubated for 72 hrs by MTT assay; type: functional, cell-based; conditions: MCF7, 72 h
Method in brief: (§1)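 Cells grown in DMEM with 10% FBS and penicillin-streptomycin at 37 °C, 5% CO2, seeded at 3000 cells/well and attached overnight. Screening series given at 1, 3, 10, 100 μM; follow-up agent at 100 nM–3 μM; both 72 h, with 0.1% DMSO vehicle. MTT (5 mg/mL stock) added for 3 h at 37 °C, formazan dissolved in DMSO, absorbance read at 570 nm. Viability expressed as % of DMSO-treated wells from replicates.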

A-431 [2] = assay: Cytotoxicity against human A431 cells assessed as reduction in cell growth incubated for 72 hrs by MTT assay; type: functional, cell-based; conditions: A-431, 72 h; method in brief: as §1
A-375 [3] = assay: Cytotoxicity against human A375 cells assessed as reduction in cell growth incubated for 72 hrs by MTT assay; type: functional, cell-based; conditions: A-375, 72 h; method in brief: as §1
HeLa [4] = assay: Cytotoxicity against human HeLa cells assessed as reduction in cell growth incubated for 72 hrs by MTT assay; type: functional, cell-based; method in brief: as §1
A-375 [5] = assay: Cytotoxicity against human A375 cells assessed as reduction in cell growth at 1 uM incubated for 72 hrs by MTT assay relative to control; type: functional; conditions: A-375, 72 h, read-out: GI; method in brief: as §1
A-375 [6] = assay: Cytotoxicity against human A375 cells assessed as reduction in cell growth at 3 uM incubated for 72 hrs by MTT assay relative to control; type: functional; conditions: A-375, 72 h, read-out: GI; method in brief: as §1
A-375 [7] = assay: Cytotoxicity against human A375 cells assessed as reduction in cell growth at 10 uM incubated for 72 hrs by MTT assay relative to control; type: functional; conditions: A-375, 72 h, read-out: GI; method in brief: as §1
A-375 [8] = assay: Cytotoxicity against human A375 cells assessed as reduction in cell growth at 30 uM incubated for 72 hrs by MTT assay relative to control; type: functional; conditions: A-375, 72 h, read-out: GI
A-375 [9] = assay: Cytotoxicity against human A375 cells assessed as reduction in cell growth at 100 uM incubated for 72 hrs by MTT assay relative to control; type: functional; conditions: A-375, 72 h, read-out: GI; method in brief: as §1
A-431 [10] = assay: Cytotoxicity against human A431 cells assessed as reduction in cell growth at 1 uM incubated for 72 hrs by MTT assay relative to control; type: functional; conditions: A-431, 72 h, read-out: GI; method in brief: as §1
A-431 [11] = assay: Cytotoxicity against human A431 cells assessed as reduction in cell growth at 3 uM incubated for 72 hrs by MTT assay relative to control; type: functional; conditions: A-431, 72 h, read-out: GI; method in brief: as §1
A-431 [12] = assay: Cytotoxicity against human A431 cells assessed as reduction in cell growth at 10 uM incubated for 72 hrs by MTT assay relative to control; type: functional; conditions: A-431, 72 h, read-out: GI; method in brief: as §1
A-431 [13] = assay: Cytotoxicity against human A431 cells assessed as reduction in cell growth at 30 uM incubated for 72 hrs by MTT assay relative to control; type: functional; conditions: A-431, 72 h, read-out: GI
A-431 [14] = assay: Cytotoxicity against human A431 cells assessed as reduction in cell growth at 100 uM incubated for 72 hrs by MTT assay relative to control; type: functional; conditions: A-431, 72 h, read-out: GI; method in brief: as §1
HeLa [15] = assay: Cytotoxicity against human HeLa cells assessed as reduction in cell growth at 1 uM incubated for 72 hrs by MTT assay relative to control; type: functional; conditions: read-out: GI; method in brief: as §1
HeLa [16] = assay: Cytotoxicity against human HeLa cells assessed as reduction in cell growth at 3 uM incubated for 72 hrs by MTT assay relative to control; type: functional; conditions: read-out: GI; method in brief: as §1
HeLa [17] = assay: Cytotoxicity against human HeLa cells assessed as reduction in cell growth at 10 uM incubated for 72 hrs by MTT assay relative to control; type: functional; conditions: read-out: GI; method in brief: as §1
HeLa [18] = assay: Cytotoxicity against human HeLa cells assessed as reduction in cell growth at 30 uM incubated for 72 hrs by MTT assay relative to control; type: functional; conditions: read-out: GI
HeLa [19] = assay: Cytotoxicity against human HeLa cells assessed as reduction in cell growth at 100 uM incubated for 72 hrs by MTT assay relative to control; type: functional; conditions: read-out: GI; method in brief: as §1
MCF7 [20] = assay: Cytotoxicity against human MCF7 cells assessed as reduction in cell growth at 1 uM incubated for 72 hrs by MTT assay relative to control; type: functional; conditions: MCF7, 72 h, read-out: GI; method in brief: as §1
MCF7 [21] = assay: Cytotoxicity against human MCF7 cells assessed as reduction in cell growth at 3 uM incubated for 72 hrs by MTT assay relative to control; type: functional; conditions: MCF7, 72 h, read-out: GI; method in brief: as §1
MCF7 [22] = assay: Cytotoxicity against human MCF7 cells assessed as reduction in cell growth at 10 uM incubated for 72 hrs by MTT assay relative to control; type: functional; conditions: MCF7, 72 h, read-out: GI; method in brief: as §1
MCF7 [23] = assay: Cytotoxicity against human MCF7 cells assessed as reduction in cell growth at 30 uM incubated for 72 hrs by MTT assay relative to control; type: functional; conditions: MCF7, 72 h, read-out: GI
MCF7 [24] = assay: Cytotoxicity against human MCF7 cells assessed as reduction in cell growth at 100 uM incubated for 72 hrs by MTT assay relative to control; type: functional; conditions: MCF7, 72 h, read-out: GI; method in brief: as §1

| Structure (SMILES) | IC50 (MCF7 [1]) | IC50 (A-431 [2]) | IC50 (A-375 [3]) | IC50 (HeLa [4]) | inhibition of growth at 1 µM (A-375 [5]) | inhibition of growth at 3 µM (A-375 [6]) | inhibition of growth at 10 µM (A-375 [7]) | inhibition of growth at 30 µM (A-375 [8]) | inhibition of growth at 100 µM (A-375 [9]) | inhibition of growth at 1 µM (A-431 [10]) | inhibition of growth at 3 µM (A-431 [11]) | inhibition of growth at 10 µM (A-431 [12]) | inhibition of growth at 30 µM (A-431 [13]) | inhibition of growth at 100 µM (A-431 [14]) | inhibition of growth at 1 µM (HeLa [15]) | inhibition of growth at 3 µM (HeLa [16]) | inhibition of growth at 10 µM (HeLa [17]) | inhibition of growth at 30 µM (HeLa [18]) | inhibition of growth at 100 µM (HeLa [19]) | inhibition of growth at 1 µM (MCF7 [20]) | also measured |
| --- | --- | --- | --- | --- | --- | --- | --- | --- | --- | --- | --- | --- | --- | --- | --- | --- | --- | --- | --- | --- | --- |
| Cc1cccc(/C(N)=N/NC(=S)N2CCCCCC2)n1 | 54.7 µM | 14.7 µM | 1.8 µM | 1 µM | 39.6% | 64.5% | 79.9% | 70.3% | 80.9% | 42.8% | 44.1% | 45.8% | 63.5% | 76.7% | 49.5% | 63.6% | 71.7% | 81.2% | 82.7% | 6.3% | inhibition of growth at 3 µM (MCF7 [21]): 15.7%; inhibition of growth at 10 µM (MCF7 [22]): 21.5%; inhibition of growth at 30 µM (MCF7 [23]): 38.8%; inhibition of growth at 100 µM (MCF7 [24]): 70.2% |
| Cc1ccnc(/C(N)=N/NC(=S)N2CCSCC2)c1 | 6.9 µM | 7.2 µM | 1.2 µM | 15.5 µM | 47.7% | 67.2% | 74.5% | 84.9% | 89.9% | 34.6% | 34.7% | 60% | 75.3% | 79.6% | 41.1% | 40.4% | 39.2% | 78.3% | 91.6% | 3.89% | inhibition of growth at 3 µM (MCF7 [21]): 33.8%; inhibition of growth at 10 µM (MCF7 [22]): 62.5%; inhibition of growth at 30 µM (MCF7 [23]): 74.2%; inhibition of growth at 100 µM (MCF7 [24]): 76.8% |
| N/C(=N\NC(=S)N1CCOCC1)c1ccccn1 | 4.7 µM | 4.8 µM | 0.68 µM | 7.3 µM | 26.8% | 19.3% | 18.3% | 15% | 14% | 29.2% | 43.1% | 69.4% | 78.8% | 84.6% | 12.7% | 40% | 56.3% | 82.8% | 87.2% | 14.7% | inhibition of growth at 3 µM (MCF7 [21]): 44.5%; inhibition of growth at 10 µM (MCF7 [22]): 66.7%; inhibition of growth at 30 µM (MCF7 [23]): 78.1%; inhibition of growth at 100 µM (MCF7 [24]): 81.6% |
| N/C(=N\NC(=S)N1CCN(c2ccccn2)CC1)c1ccc(F)cn1 | 22 µM | 13.4 µM | 1.4 µM | 2 µM | 49.3% | 53.1% | 56.8% | 73.2% | 76.2% | 31.1% | 43% | 47.4% | 62.3% | 77.1% | 22.5% | 77.3% | 80% | 87% | 83% | 13.4% | inhibition of growth at 3 µM (MCF7 [21]): 27.1%; inhibition of growth at 10 µM (MCF7 [22]): 35.8%; inhibition of growth at 30 µM (MCF7 [23]): 58.6%; inhibition of growth at 100 µM (MCF7 [24]): 74.3% |
| Cc1cccc(/C(N)=N/NC(=S)N2CCCC2)n1 | 61.8 µM | 4 µM | 2.9 µM | 2.7 µM | 13.6% | 51.3% | 55.9% | 60.8% | 66.3% | 21% | 47.2% | 67.6% | 72.2% | 86.8% | 8.7% | 56.8% | 79.2% | 74.5% | 80.1% | 17.4% | inhibition of growth at 3 µM (MCF7 [21]): 26.6%; inhibition of growth at 10 µM (MCF7 [22]): 38.2%; inhibition of growth at 30 µM (MCF7 [23]): 40.1%; inhibition of growth at 100 µM (MCF7 [24]): 61.8% |
| Cc1cccc(/C(N)=N/NC(=S)N2CCCCC2)n1 | 74 µM | 12.4 µM | 1 µM | 2 µM | 49.9% | 63.2% | 76.4% | 80.9% | 85.7% | 35% | 36.6% | 47.8% | 65.2% | 77.5% | 27% | 68.9% | 83.5% | 83.5% | 85.4% | 19.5% | inhibition of growth at 3 µM (MCF7 [21]): 27.1%; inhibition of growth at 10 µM (MCF7 [22]): 39%; inhibition of growth at 30 µM (MCF7 [23]): 43%; inhibition of growth at 100 µM (MCF7 [24]): 54% |
